Experimental data from ChEMBL document CHEMBL4400528, “Discovery and Optimization of Selective and in Vivo Active Inhibitors of the Lysophosphatidylserine Lipase α/β-Hydrolase Domain-Containing 12 (ABHD12)” (J Med Chem, 2019).
Calls of active or inactive are those of the source. No cut-off for these calls is given here.

Key:
[1] = biological target: T1, Lysophosphatidylserine lipase ABHD12 (Mus musculus, UniProt Q99LR1); experiment: Inhibition of JJH350 binding to ABHD12 in mouse brain membrane proteome incubated for 20 mins by CuAAC fluorescence dependent gel-based competitive ABPP assay; assay type: cell membranes
T1 sequence (Q99LR1 whole entry): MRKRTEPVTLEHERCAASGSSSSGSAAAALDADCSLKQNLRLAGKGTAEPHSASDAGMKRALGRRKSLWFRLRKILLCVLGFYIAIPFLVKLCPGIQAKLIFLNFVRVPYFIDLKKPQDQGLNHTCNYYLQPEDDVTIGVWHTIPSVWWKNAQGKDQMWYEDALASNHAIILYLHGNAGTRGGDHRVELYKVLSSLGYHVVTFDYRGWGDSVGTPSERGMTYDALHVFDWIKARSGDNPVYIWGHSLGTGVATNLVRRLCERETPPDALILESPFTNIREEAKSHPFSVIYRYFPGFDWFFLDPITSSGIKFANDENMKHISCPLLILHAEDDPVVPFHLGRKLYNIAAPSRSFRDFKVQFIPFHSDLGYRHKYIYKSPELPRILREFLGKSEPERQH
Summary of the method: (§1)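 Brain membrane fraction (1 mg/mL; DPBS homogenate, 16,000 x g pellet) treated with inhibitor for 20 min at room temperature. JJH350 (2 μM) added for 45 min at 37 °C, then CuAAC with rhodamine-PEG3-azide, CuSO4, TBTA and TCEP for 1 h at room temperature. Run on 10% SDS-PAGE and read by in-gel fluorescence. ABHD12 band normalized to control-treated sample (100%); IC50 from log dose-response fit.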

[2] = biological target: T2, Lysophosphatidylserine lipase ABHD12 (Mus musculus) (UniProt Q99LR1); experiment: Inhibition of JJH350 binding to ABHD12 in mouse brain membrane proteome at 10 uM after 20 mins by CuAAC based fluorescence scanning assay relative to control; assay type: cell membranes; summary of the method: as §1
T2 sequence (whole entry): T1 sequence (Q99LR1 whole entry)

[3] = biological target: T2, Lysophosphatidylserine lipase ABHD12 (Mus musculus); experiment: Inhibition of JJH350 binding to ABHD12 in mouse brain membrane proteome at 2 uM after 20 mins by CuAAC based fluorescence scanning assay relative to control; assay type: cell membranes; summary of the method: as §1
[4] = biological target: T1, Lysophosphatidylserine lipase ABHD12; experiment: Inhibition of FP-Rh probe binding to ABHD12 in mouse brain membrane proteome incubated for 45 mins by CuAAC fluorescence dependent gel-based competitive ABPP assay; assay type: cell membranes
Summary of the method: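 Mouse brain membrane proteome (1 mg/mL) preincubated with inhibitor for 45 min at 37 °C. Labelled with FP-Rh (1 μM) or JJH350 (2 μM) for 45 min at 37 °C. JJH350 samples were clicked to Rh-N3 (25 μM) by CuAAC for 60 min at room temperature. Read by 10% SDS-PAGE and in-gel fluorescence scanning. Band intensity taken relative to control (100%), and IC50 from log(inhibitor) vs normalized response.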

[5] = tested on: Mus musculus; experiment: In vivo inhibition of JJH350 binding to ABHD12 in mouse at 30 mg/kg, ip treated for 4 hrs by CuAAC based fluorescence scanning assay; assay type: functional, organism-based
Summary of the method: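 Mice injected i.p. at 10 μL/g body weight with fresh suspension in EtOH/PEG40/DPBS 1:1:18. Anesthetized with isoflurane, killed by cervical dislocation, tissues harvested. Tissues dounce-homogenized in DPBS; membrane fraction from 16,000 x g spin. Labelled with JJH350, then CuAAC to rhodamine-azide, SDS-PAGE and fluorescence scanning.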

[6] = biological target: T3, Lysophosphatidylserine lipase ABHD12 (Homo sapiens) (UniProt Q8N2K0); experiment: Time dependent inhibition of FP-Rh binding to ABHD12 (unknown origin) expressed in HEK293T cell membranes by gel-based ABPP assay
T3 sequence (whole entry): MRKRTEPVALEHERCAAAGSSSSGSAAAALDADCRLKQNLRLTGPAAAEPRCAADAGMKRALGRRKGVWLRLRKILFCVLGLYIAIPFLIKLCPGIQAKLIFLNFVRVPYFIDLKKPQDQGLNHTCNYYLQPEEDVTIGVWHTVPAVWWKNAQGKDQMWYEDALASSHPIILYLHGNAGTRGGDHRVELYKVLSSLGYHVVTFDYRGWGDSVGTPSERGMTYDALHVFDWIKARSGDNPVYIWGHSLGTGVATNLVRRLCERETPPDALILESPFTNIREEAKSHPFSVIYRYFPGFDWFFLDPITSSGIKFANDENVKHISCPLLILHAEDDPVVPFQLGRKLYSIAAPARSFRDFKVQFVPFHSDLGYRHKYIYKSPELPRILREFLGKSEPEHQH

Compound	IC50 [1] [nM]	inhibition [2] [%]	inhibition [3] [%]	also measured
S=C(Nc1cccnc1)NC1CCN(c2ncccc2Cl)CC1	> 5000	–	–	–
FC(F)(F)Oc1ccc(Oc2ccnc(N3CCC(NC(=S)Nc4cccnc4)CC3)c2Cl)cc1Cl	33	–	–	–
COc1ccc(NC(=S)NC2CCN(c3ncc(C(F)(F)F)cc3Cl)CC2)cn1	–	1	0	–
N#Cc1c(Oc2ccc(OC(F)(F)F)cc2)ccnc1N1CCC(NC(=S)Nc2cccnc2)CC1	180	–	–	–
FC(F)(F)Oc1ccc(Oc2ccnc(N3CCC(NC(=S)Nc4cccnc4)CC3)c2Cl)cc1	25	–	–	–
FC(F)(F)c1ccnc(N2CCC(NC(=S)Nc3cccnc3)CC2)c1	640	–	–	–
Cc1c(Oc2ccc(OC(F)(F)F)cc2)ccnc1N1CCC(NC(=S)Nc2cccnc2)CC1	26	–	–	–
FC(F)(F)c1cnc(N2CCC(NC(=S)Nc3cccnc3)C2)c(Cl)c1 (centres undefined)	–	12	1	–
FC(F)(F)c1cnc(N2CCCC(NC(=S)Nc3cccnc3)CC2)c(Cl)c1 (centres undefined)	–	59	9	–
FC(F)(F)c1cnc(N2CCCC(NC(=S)Nc3cccnc3)C2)c(Cl)c1 (centres undefined)	–	4	0	–
FC(F)(F)c1cccc(N2CCC(NC(=S)Nc3cccnc3)CC2)n1	630	–	–	–
COc1ccc(N2CCN(C(=O)ON3C(=O)C4CN(C(=O)c5ccc(Oc6ccccc6)cc5)CCN4C3=O)CC2)cc1 (centres undefined)	–	–	–	IC50 [4]: 320 nM; inhibition [5]: Active
FC(F)(F)c1cnc(NCCCCCCNC(=S)Nc2cccnc2)c(Cl)c1	–	70	22	–
S=C(Nc1cccnc1)NC1CCN(c2cc(OCc3ccccc3)ccn2)CC1	2800	–	–	–
FC(F)(F)c1ccnc(N2CCC(NC(=S)Nc3cccnc3)CC2)c1Cl	300	–	–	–
FC(F)(F)c1ccc(N2CCC(NC(=S)Nc3cccnc3)CC2)nc1	1900	–	–	–
S=C(Nc1cccnc1)NC1CCN(c2cc(OCC3CC3)ccn2)CC1	4700	–	–	–
FC(F)(F)c1cnc(N2CCC(NC(=S)Nc3cnc4ccccc4c3)CC2)c(Cl)c1	–	2	0	–
FC(F)(F)c1cnc(N2CCC(NC(=S)N3CCCc4ccccc43)CC2)c(Cl)c1	–	0	0	–
COc1ccc(Oc2ccnc(N3CCC(NC(=S)Nc4cccnc4)CC3)c2)cc1	2900	–	–	–
Cc1cnc(N2CCC(NC(=S)Nc3cccnc3)CC2)c(Cl)c1	3100	–	–	–
FC(F)(F)c1cnc(N2CCC(NC(=S)Nc3cccnc3)CC2)c(Cl)c1	1100	96	89	TDI [6]: inactive
FC(F)(F)Oc1ccc(Oc2ccnc(N3CCC[C@@H](NC(=S)Nc4cccnc4)C3)c2Cl)c(Cl)c1	100000	–	–	–
